In one data set the target is Cannabinoid receptor 1 (Homo sapiens, UniProt P21554). Put plainly: Displacement of [3H]CP-55940 from human recombinant CB1 receptor expressed in HEK293 cell membranes incubated for 1.5 hrs. The procedure, abridged:
(§1)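 Membranes from HEK-293 cells overexpressing human CB1 or CB2 incubated with increasing compound concentrations and 0.5 nM [3H]CP-55,940 at 30 °C for 1.5 h. […] Selectivity index is Ki CB1/Ki CB2.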
In general terms: Loss of bound radioactivity is the signal in a displacement assay; it reports binding, not function.

The target of data set [1] is Cannabinoid receptor 1 (CB1) (Homo sapiens, UniProt P21554). The data set can be described thus: Displacement of [3H]CP-55940 from human recombinant CB1 receptor expressed in HEK293 cell membranes at 1 uM incubated for 1.5 hrs relative to control. To be noted: probe [3H]CP-55940. The method, boiled down:
(§2)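 Single-point screen on HEK-293 membranes overexpressing human CB1 or CB2. […] Compounds displacing more than 50% at 1 μM went on to full curves.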

In data set [2] the target is T1, Cannabinoid receptor 2 (Homo sapiens, UniProt P34972). The data set can be described thus: Displacement of [3H]CP-55940 from human recombinant CB2 receptor expressed in HEK293 cell membranes at 1 uM incubated for 1.5 hrs relative to control. The method, boiled down: as §2
The target in data set [3] is T1, Cannabinoid receptor 2. The data set can be described thus: Displacement of [3H]CP-55940 from human recombinant CB2 receptor expressed in HEK293 cell membranes incubated for 1.5 hrs. The method, boiled down: as §1
The species named for another data set is Homo sapiens. The data set can be described thus: Selectivity index, ratio of Ki for displacement of [3H]CP-55940 from human recombinant CB1 receptor to Ki for displacement of [3H]CP-55940 from human recombinant CB2 receptor. The method, boiled down: as §1
Data set [4] can be described thus: Cytotoxicity against human HeLa cells assessed as reduction in cell viability measured after 72 hrs by MTT assay. It counts as functional, cell-based. The procedure, abridged: (§3)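 Cells kept in RPMI 1640 with 5% FBS, penicillin/streptomycin, 37 °C, 5% CO2. Seeded at 10,000 cells/well, then exposed to compounds at 0.001–10 μM in 5% FBS-RPMI for 72 h at 37 °C. MTT added for 4 h, formazan dissolved overnight in 10% SDS/0.1 mM HCl, absorbance read at 570 nm. […] Etoposide as positive control.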
On the technique in general: Tetrazolium dyes change colour on reduction, which living cells bring about.

Data set [5] is described as follows: Cytotoxicity against resistant human HCT116 cells assessed as reduction in cell viability measured after 72 hrs by MTT assay. It counts as functional, cell-based. The settings on record: HCT-116, 72 h. The method, boiled down: as §3
Data set [6] in a line: Cytotoxicity against African green monkey Vero cells assessed as reduction in cell viability measured after 72 hrs by MTT assay. In kind it is toxicity, cell-based. The settings on record: Chlorocebus sabaeus (African green monkey). The procedure, abridged:
as §3

A short description of data set [7]: Cytotoxicity against human HL60 cells assessed as reduction in cell viability measured after 72 hrs by MTT assay. It counts as functional, cell-based. To be noted: HL-60, 72 h. The procedure, abridged:
as §3

Data set [8] can be described thus: Cytotoxicity against human H1975-1 cells assessed as reduction in cell viability measured after 72 hrs by MTT assay. It counts as functional, cell-based. The procedure, abridged:
as §3

Each structure is given as a SMILES string.

Cannabinoid receptor 1, sequence (P21554 whole entry): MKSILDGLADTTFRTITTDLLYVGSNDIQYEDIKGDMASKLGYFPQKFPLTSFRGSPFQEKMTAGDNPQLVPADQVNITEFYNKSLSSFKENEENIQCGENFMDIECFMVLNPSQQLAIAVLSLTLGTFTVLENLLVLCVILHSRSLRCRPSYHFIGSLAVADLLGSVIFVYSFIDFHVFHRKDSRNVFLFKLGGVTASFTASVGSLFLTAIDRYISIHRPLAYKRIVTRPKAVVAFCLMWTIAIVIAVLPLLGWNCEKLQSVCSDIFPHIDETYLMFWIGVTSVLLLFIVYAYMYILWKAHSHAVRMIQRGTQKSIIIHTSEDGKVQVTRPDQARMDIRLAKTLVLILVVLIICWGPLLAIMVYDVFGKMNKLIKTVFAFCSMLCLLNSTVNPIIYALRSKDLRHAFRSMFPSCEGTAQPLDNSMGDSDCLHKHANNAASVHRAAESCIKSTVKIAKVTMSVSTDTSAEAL
Cannabinoid receptor 1 (CB1), sequence (P21554 whole entry): as above
T1 sequence (P34972 whole entry): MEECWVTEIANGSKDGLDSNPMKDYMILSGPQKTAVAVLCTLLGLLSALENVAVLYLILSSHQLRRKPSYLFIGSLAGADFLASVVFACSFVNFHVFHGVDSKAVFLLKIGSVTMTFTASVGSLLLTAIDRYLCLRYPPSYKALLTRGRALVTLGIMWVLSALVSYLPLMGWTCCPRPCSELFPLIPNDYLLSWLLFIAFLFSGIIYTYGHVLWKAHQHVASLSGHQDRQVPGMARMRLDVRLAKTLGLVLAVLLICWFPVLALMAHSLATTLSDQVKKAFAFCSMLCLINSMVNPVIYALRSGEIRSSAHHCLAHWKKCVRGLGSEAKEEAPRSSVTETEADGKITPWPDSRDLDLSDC

The IC50 is the concentration needed to halve the response being measured. By Ki is commonly meant a dissociation constant, usually derived from enzyme kinetics or from competition with a known ligand. The inhibition is the percentage by which the read-out fell short of the control. As to `CC(C)c1nc2ccccc2n1C(=O)c1cccc2ccccc12`, the IC50 at Cannabinoid receptor 1 is over 10000 nM; at Cannabinoid receptor 2 [3] it was 2100 nM; in data set [4] it was over 10000 nM; in [5] it was 4410 nM; in data set [7], 70 nM; in data set [8], over 10000 nM. Further, the Ki at Cannabinoid receptor 1 is over 10000 nM; at Cannabinoid receptor 2 [3] it was 500 nM. In [1], the inhibition at 1.5 h, 1 µM was over 50%. Moreover, on Cannabinoid receptor 2 [2], the inhibition is over 50%. Further, in the data set listed under Homo sapiens, the Ratio Ki was over 20. For the same compound, the IC50 at 72 h in [6] is 7230 nM.

As for `CCCCCc1sc2ccccc2c1C(=O)c1cccc2ccccc12`, the IC50 was 800 nM on Cannabinoid receptor 1; 1300 nM on Cannabinoid receptor 2 [3]; over 10000 nM in [4]; over 10000 nM in data set [5]; 170 nM in [7]; over 10000 nM in data set [8]. For the same compound, the Ki amounted to 500 nM on Cannabinoid receptor 1 and 300 nM on Cannabinoid receptor 2 [3]. Besides, in [1], the inhibition at 1.5 h, 1 µM was over 50%. Also, the inhibition at Cannabinoid receptor 2 [2] was over 50%. Besides, the Ratio Ki in the data set filed under Homo sapiens came to 1.7. Also, in [6], the IC50 at 72 h was over 10000 nM.

Regarding `COc1ccc(Cn2c(-c3ccc(OC)cc3)nc3ccccc32)cc1`, the IC50 on Cannabinoid receptor 1 is over 10000 nM; on Cannabinoid receptor 2 [3] it was 2700 nM; in [4] it was 3060 nM; in [5], 1750 nM; in [7], 57 nM; in data set [8], over 10000 nM. The Ki on Cannabinoid receptor 1 was over 10000 nM; at Cannabinoid receptor 2 [3] it was 700 nM. Moreover, the inhibition at 1.5 h, 1 µM in data set [1] was over 50%. The inhibition at Cannabinoid receptor 2 [2] is over 50%. Besides, the Ratio Ki in the data set filed under Homo sapiens was over 14. In addition, the IC50 at 72 h in [6] is over 10000 nM.

For the compound `CCc1sc2ccccc2c1C(=O)c1cccc2ccccc12`, the IC50 is 8400 nM on Cannabinoid receptor 1; 2900 nM at Cannabinoid receptor 2 [3]; over 10000 nM in data set [4]; over 10000 nM in data set [5]; 99 nM in [7]; over 10000 nM in data set [8]. In addition, the Ki on Cannabinoid receptor 1 was 5100 nM; at Cannabinoid receptor 2 [3], 700 nM. For the same compound, the inhibition at 1.5 h, 1 µM in data set [1] was over 50%. In addition, the inhibition on Cannabinoid receptor 2 [2] is over 50%. For the same compound, in the data set filed under Homo sapiens, the Ratio Ki stood at 7.28. Also, the IC50 at 72 h in data set [6] was over 10000 nM.
